ChEMBL document CHEMBL1123577, “Synthesis and structure-activity relationships of a series of aminopyridazine derivatives of gamma-aminobutyric acid acting as selective GABA-A antagonists” (J Med Chem, 1987)

Target: not listed separately
Assay: Inhibitory activity against sodium-dependent synaptosome uptake was determined
Type: functional, tissue-based, Brain

Ki [µM]	Compound
8	[N-]=[N+]=Nc1ccc(/C(N)=N/CCCC(=O)O)cc1

Target: GABA-A receptor; anion channel
Assay: Binding affinity, determined by its ability to displace the [3H]GABA from Gamma-aminobutyric acid A (GABA-A) receptor site of rat brain membranes
Set-up: species or system Membrane

Compound	Ki [µM]
Nc1ccc(-c2cccs2)n[n+]1CCCC(=O)O	0.58
Cc1ccn[n+](CCCC(=O)O)c1N	31.9
Cc1cc(-c2ccccc2)n[n+](C(C)CCC(=O)O)c1N (configuration not stated)	9
Cc1cc(-c2ccccc2)n[n+](CCC(C)C(=O)O)c1N (configuration not stated)	7
Cc1ccc(-c2cc(C)c(N)[n+](CCCC(=O)O)n2)cc1	0.55
N#CCCC[n+]1nc(-c2ccccc2)cc(-c2ccccc2)c1N	91
COc1ccc(-c2cc(C)c(N)[n+](CCCC(=O)O)n2)cc1	0.31
NC1C=CC(c2ccccc2)=NN1CCCC(=O)O (configuration not stated)	1.22
Nc1ccc(-c2ccccc2Cl)n[n+]1CCCC(=O)O	1.37
CC(C)Cc1ccc(N)[n+](CCCC(=O)O)n1	22.3
Cc1cc(-c2ccccc2)n[n+](CCCCCC(=O)O)c1N	12.7
Cc1cc(-c2ccc(O)cc2)n[n+](CCCC(=O)O)c1N	0.43
Nc1ccc(-c2ccsc2)n[n+]1CCCC(=O)O	2.37
O=C(O)CCCC1CCNC1 (configuration not stated)	> 100
Cc1cc(-c2ccc([N+](=O)[O-])cc2)n[n+](CCCC(=O)O)c1N	22.8
Oc1onc2c1CCNCC2	50
NC(=O)NCCCC(=O)O	100
Cc1cc(-c2cccc3ccccc23)n[n+](CCCC(=O)O)c1N	2.64
Nc1ccc(-c2ccc(F)cc2)n[n+]1CCCC(=O)O	1.27
Nc1ccc(-c2ccc(Cl)cc2)n[n+]1CCCC(=O)O	0.28
Cc1cc(-c2cccc(Cl)c2)n[n+](CCCC(=O)O)c1N	0.45
Nc1ccc(-c2ccc(Cl)cc2Cl)n[n+]1CCCC(=O)O	0.56
Cc1cc(-c2ccccc2)nn(CCCC(=O)O)c1=O	> 100
CC(C)(C)C(=O)ONCCCC(=O)O	100
C[N+]1(C)CCc2cc3c(cc2[C@H]1[C@@H]1OC(=O)c2c1ccc1c2OCO1)OCO3	38
CC12CC(=O)C3C(CCC4CC(O)CCC43C)C1CC(=N)N2 (configuration not stated)	0.047
Cc1cc(-c2ccccc2)n[n+](CC(=O)O)c1N	62
Cc1cc(-c2ccccc2)n[n+](CCCC(=O)O)c1N [FAMIRAPRINIUM CHLORIDE]	2.3

The next lines start with the values.

Ki [µM]	Compound
3.74	Nc1ccc(C2CCCCC2)n[n+]1CCCC(=O)O
10.6	Cc1n[n+](CCCC(=O)O)c(N)cc1-c1ccccc1
91	N#CCCC[n+]1nc(-c2ccccc2)ccc1N
10.4	Cc1cc(N)[n+](CCCC(=O)O)nc1-c1ccccc1
7	Cc1cc(-c2ccccc2)n[n+](CCC(=O)O)c1N
20	Cc1cc(-c2ccccc2)n[n+](CCCC#N)c1N
> 100	CCOC(=O)CCC[n+]1nc(-c2ccccc2)cc(C)c1N
10	Cc1cc(-c2ccccc2)n[n+](CCCCC(=O)O)c1N
> 100	CCCN(CCC)CCCC(=O)O
100	NC1C(c2ccccc2)=CC(c2ccccc2)=NN1CCCC(=O)O (configuration not stated)
91	Cc1cc(-c2ccccc2)n[n+](CCCC(N)=O)c1N
2.14	Cc1cc(-c2ccccc2Cl)n[n+](CCCC(=O)O)c1N
91.2	Nc1ccc(Cl)n[n+]1CCCC(=O)O
1.37	Nc1ccc(-c2ccc([N+](=O)[O-])cc2)n[n+]1CCCC(=O)O
100	Nc1cc(-c2ccccc2)cn[n+]1CCCC(=O)O

Target: 4-aminobutyrate aminotransferase, mitochondrial (Homo sapiens, UniProt P80404)
Assay: Compound was tested for inhibition of Gamma-amino-N-butyrate transaminase

Sequence of 4-aminobutyrate aminotransferase, mitochondrial (P80404 whole entry): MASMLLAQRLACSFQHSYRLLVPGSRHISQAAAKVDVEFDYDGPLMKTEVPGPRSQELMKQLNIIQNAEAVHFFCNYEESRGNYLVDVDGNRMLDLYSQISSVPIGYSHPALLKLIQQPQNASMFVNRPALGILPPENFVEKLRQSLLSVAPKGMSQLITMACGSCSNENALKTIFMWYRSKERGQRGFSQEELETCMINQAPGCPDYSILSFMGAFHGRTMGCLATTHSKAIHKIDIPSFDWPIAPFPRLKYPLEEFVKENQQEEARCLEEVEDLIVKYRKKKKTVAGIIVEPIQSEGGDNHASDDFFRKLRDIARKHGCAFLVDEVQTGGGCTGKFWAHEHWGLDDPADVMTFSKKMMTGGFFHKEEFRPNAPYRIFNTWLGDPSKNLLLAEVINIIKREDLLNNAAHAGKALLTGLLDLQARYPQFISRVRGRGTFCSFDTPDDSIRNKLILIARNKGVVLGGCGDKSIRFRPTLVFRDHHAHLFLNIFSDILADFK

Ki [µM]	Compound
91	O=C(O)CNC(=S)Nc1ccccc1

Target: GABA-A receptor; anion channel
Assay: Inhibition of [3H]GABA binding to Gamma-aminobutyric acid A (GABA-A) receptor of rat brain membranes
Type: cell membranes, Membrane
Method in brief: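 Triton-treated whole-brain membranes from male Wistar rats (180–220 g), labelled with [3H]GABA at 2.9 nM. Compounds were first screened at 100 μM. Those inhibiting binding by more than 50% were run as dose-inhibition curves of four to eight concentrations in triplicate incubations, and IC50 was derived by log-probit analysis.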

Compound	IC50 [µM]
Nc1nc(CCC(=O)O)cs1	68
N/C(S)=N\CC(=O)O	18
O=C(O)CCc1c[nH]cn1	290
O=C(O)Cc1c[nH]cn1 [IMIDAZOLE ACETIC ACID]	0.9

Other lines, results leading:

IC50 [µM]	Compound
29	N=C(N)SCCC(=O)O
2.1	N=C(N)NCC(=O)O [GUANIDINO ACETATE]
1.8	N=C(N)NCCC(=O)O [OMPENACLID]
